In ChEMBL document CHEMBL2177013, “Synthesis and biological evaluation of tylophorine-derived dibenzoquinolines as orally active agents: exploration of the role of tylophorine e ring on biological activity” (J Med Chem, 2012):
pEC50: −log10 of the molar value. Values after ≈ are worked out from the molar mass of the structure shown. Active and inactive are the calls of the source. The rule behind the calls is not given here.

Key:
MCF7 [1] = assay: Down regulation of cyclin A2 expression in human MCF7 cells incubated for 24 hrs by Western blotting; format: functional, cell-based
A549 = assay: Down regulation of cyclin A2 expression in human A549 cells incubated for 24 hrs by Western blotting; format: functional, cell-based
Mus musculus = assay: Toxicity in human A549 cells xenografted Nu-Foxn1'nu mouse assessed as incidence of overt toxicity at 10 mg/kg, po administered once daily on day 1 to 10, day 15 to 19 and day 22 to 26; format: organism-based; parameters: dose 10 mg/kg, route oral; conditions: in vivo
Procedure, shortened: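 Four-week-old male nude mice given 10 million A549 cells subcutaneously in the right flank. At ~60 mm³, randomised to vehicle (25% DMA + 75% PEG400) or oral gavage once daily (n = 8). Mice monitored for overt adverse signs, with body weight tracked.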

MCF7 [2] = assay: Induction of c-Jun protein accumulation in human MCF7 cells incubated for 24 hrs by Western blotting; format: functional, cell-based
[3] = AUC (0 to infinity) in Sprague-Dawley rat at 3 mg/kg, po by HPLC-MS method; format: ADME, organism-based; parameters: dose 3 mg/kg, route oral, time infinity; conditions: plasma
Procedure, shortened: (§1)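 Male rats (330−380 g, 9−10 weeks old), jugular vein cannulated 1 day before dosing, fasted; 3 mg/kg iv or oral in DMA/PEG400 (30/70, v/v), n = 3. Blood (150 μL) drawn at 0, 2, 5 (iv only), 15, 30 min and 1, 2, 4, 6, 8, 12, 24 h, kept on ice; plasma analysed by HPLC-MS; noncompartmental analysis.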

[4] = Apparent elimination half life in Sprague-Dawley rat at 3 mg/kg, po by HPLC-MS method; format: ADME, organism-based; parameters: dose 3 mg/kg, route oral; conditions: in vivo, read-out: betat1/2(app) (converted)
Procedure, shortened: (§2)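 Male rats (330−380 g, 9−10 weeks), jugular vein cannula implanted 1 day before, fasted. 3 mg/kg given iv or orally (n = 3) in DMA/PEG400 30/70 v/v. Blood (150 μL) drawn at 0, 2, 5 (iv only), 15, 30 min and 1, 2, 4, 6, 8, 12, 24 h; plasma analysed by HPLC-MS; noncompartmental analysis.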

[5] = tested on: Transmissible gastroenteritis virus; assay: Antiviral activity against Transmissible gastroenteritis virus infected in ST cells assessed as reduction in N-protein expression pre-treated before virus infection measured 16 hrs post virus infection by Western blotting; format: functional, organism-based
Procedure, shortened: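 ST cells pretreated with compound, then infected with TGEV. Western blot for nucleocapsid (N) protein, caspase 3 (cleavage of procaspase 3) and GAPDH at 16 hpi. Representative of at least three independent experiments.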

[6] = AUC (0 to infinity) in Sprague-Dawley rat at 3 mg/kg, iv by HPLC-MS method; format: ADME, organism-based; parameters: time infinity, dose 3 mg/kg, route intravenous; conditions: plasma; procedure, shortened: as §1
MCF7 [7] = assay: Growth inhibition of human MCF7 cells; format: functional
Procedure, shortened: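 Cells seeded per well: NUGC-3 4500, HONE-1 6000, MCF-7 6500, NCI-H460 2500, HepG2 10000, A549 5000; A549 grown in RPMI 1640 with 2 g/L NaHCO₃, 2 mM L-glutamine and 10% FBS. GI₅₀ = concentration giving 50% growth inhibition, mean of at least three experiments each in duplicate. Paclitaxel served as positive control.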

[8] = Cmax in Sprague-Dawley rat at 3 mg/kg, po by HPLC-MS method; format: ADME, organism-based; parameters: dose 3 mg/kg, route oral; conditions: in vivo; procedure, shortened: as §2
[9] = Solubility in DMSO; format: physicochemical
Procedure, shortened: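 Compound dissolved in DMSO with sonication; maximal volume before precipitation measured and used to calculate saturation solubility.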

NCI-H460 = assay: Down regulation of cyclin A2 expression in human NCI-H460 cells incubated for 24 hrs by Western blotting; format: functional, cell-based
RAW264.7 = assay: Antiinflammatory activity in mouse RAW264.7 cells assessed as inhibition of LPS-induced nitric oxide production incubated for 18 hrs by nitrate/nitrite assay; format: functional, cell-based; conditions: RAW264.7, 18 h
Procedure, shortened: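 RAW264.7 seeded 65000 cells/well, cultured 24 h, then medium replaced with complete medium containing IFNγ (20 ng/mL)/LPS (5 μg/mL) plus compound at various concentrations for 18 h; nitric oxide measured by Nitrate/Nitrite kit. EC50 as mean of at least three experiments, each in duplicate.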

With `CCN1Cc2c(c3ccc(OC)cc3c3cc(OC)c(OC)cc23)C(O)C1` (stereo not drawn) the Activity (MCF7 [1]) was “Active”, the Activity (A549) was “Active” and the Activity (Mus musculus) was “Non-toxic”. The Activity (MCF7 [2]) was “Active”, the AUC(0-inf) [3] was 646 ng·h/mL and the half-life [4] was 11.8 h. For the same molecule, the Activity [5] was “Active”, the AUC(0-inf) [6] was 999 ng·h/mL and the GI50 (MCF7 [7]) was 40 nM. For the same molecule, the Cmax [8] was 72.4 ng/mL, the solubility [9] was 60.5 mM (≈ 22.2 mg/mL) and the Activity (NCI-H460) was “Active”. It also gave a pEC50 (RAW264.7) of 7.15.
